Reference: article PMC9061098 (RSC Advances, 2019)
Peptide text beside a SMILES is read from it.

Assays:
Assay in all cases: MIC/MBC microdilution assay
P. aeruginosa ATCC 27853 = assay type: cell-based, Pseudomonas aeruginosa; conditions: n = 2; for Antibacterial activity, MIC: microdilution, 24 h at 37 °C, absorbance 620 nm; for Antibacterial activity, MBC: plated on MHA, overnight 37 °C
Summary of the method: (§1)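 Broth microdilution: 90 µL peptide (200, 100, 50, 25, 12.5 and 6.2 µg mL-1 as added) plus 10 µL inoculum (5 × 10^6 CFU mL-1 as added). Incubation 24 h at 37 °C; growth read as absorbance at 620 nm. For MBC, wells with no visible growth were loop-sampled, spread on MHA and incubated overnight at 37 °C. Run twice (n = 2).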

E. coli ATCC 43827 = assay type: cell-based, Escherichia coli; conditions: n = 2; for Antibacterial activity, MIC: microdilution, 24 h at 37 °C, absorbance 620 nm; for Antibacterial activity, MBC: plated on MHA, overnight 37 °C
Summary of the method: as §1

S. aureus ATCC 25923 = assay type: cell-based, Staphylococcus aureus; conditions: n = 2; for Antibacterial activity, MIC: microdilution, 24 h at 37 °C, absorbance 620 nm; for Antibacterial activity, MBC: plated on MHA, overnight 37 °C
Summary of the method: as §1

E. faecalis ATCC 29212 = assay type: cell-based, Enterococcus faecalis; conditions: n = 2; for Antibacterial activity, MIC: microdilution, 24 h at 37 °C, absorbance 620 nm; for Antibacterial activity, MBC: plated on MHA, overnight 37 °C
Summary of the method: as §1

E. coli ATCC 25922 = assay type: cell-based, Escherichia coli; conditions: n = 2
Summary of the method: as §1

E. coli ATCC 11775 = assay type: cell-based, Escherichia coli; conditions: n = 2
Summary of the method: as §1

[1] = microdilution, 24 h at 37 °C, absorbance 620 nm

| Antibacterial activity, MIC (P. aeruginosa ATCC 27853) [µM] | Antibacterial activity, MIC (E. coli ATCC 43827) [µM] | Antibacterial activity, MIC (S. aureus ATCC 25923) [µM] | Antibacterial activity, MIC (E. faecalis ATCC 29212) [µM] | Antibacterial activity, MIC (E. coli ATCC 25922; [1]) [µM] | Antibacterial activity, MIC (E. coli ATCC 11775; [1]) [µM] | Compound | Antibacterial activity, MBC (P. aeruginosa ATCC 27853) [µM] | Antibacterial activity, MBC (E. coli ATCC 43827) [µM] | Antibacterial activity, MBC (S. aureus ATCC 25923) [µM] | Antibacterial activity, MBC (E. faecalis ATCC 29212) [µM] | Antibacterial activity, MBC (E. coli ATCC 25922; plated on MHA, overnight 37 °C) [µM] | Antibacterial activity, MBC (E. coli ATCC 11775; plated on MHA, overnight 37 °C) [µM] |
| --- | --- | --- | --- | --- | --- | --- | --- | --- | --- | --- | --- | --- |
| 203 | 102 | 203 | > 203 | – | – | N=C(N)NCCC[C@H](NC(=O)[C@H](Cc1c[nH]c2ccccc12)NC(=O)[C@H](CCC(N)=O)NC(=O)[C@H](Cc1c[nH]c2ccccc12)NC(=O)[C@H](CCCNC(=N)N)NC(=O)[C@@H](N)CCCNC(=N)N)C(N)=O [LfcinB (20–25)] (H-RRWQWR-NH2) | > 203 | 203 | > 203 | > 203 | – | – |
| > 130 | 65 | 130 | > 130 | – | – | CSCC[C@H](NC(=O)[C@H](CCCNC(=N)N)NC(=O)[C@H](Cc1c[nH]c2ccccc12)NC(=O)[C@H](CCC(N)=O)NC(=O)[C@H](Cc1c[nH]c2ccccc12)NC(=O)[C@H](CCCNC(=N)N)NC(=O)[C@@H](N)CCCNC(=N)N)C(=O)N[C@@H](CCCCN)C(=O)N[C@@H](CCCCN)C(=O)N[C@@H](CC(C)C)C(=O)NCC(N)=O [LfcinB (20–30)] (H-RRWQWRMKKLG-NH2) | > 130 | 130 | > 130 | > 130 | – | – |
| 67 | 17 | 135 | 67 | 17 | 17 | N=C(N)NCCC[C@H](NC(=O)[C@H](Cc1c[nH]c2ccccc12)NC(=O)[C@H](CCC(N)=O)NC(=O)[C@H](Cc1c[nH]c2ccccc12)NC(=O)[C@H](CCCNC(=N)N)NC(=O)[C@H](Cc1c[nH]c2ccccc12)NC(=O)[C@H](CCC(N)=O)NC(=O)[C@H](Cc1c[nH]c2ccccc12)NC(=O)[C@@H](N)CCCNC(=N)N)C(N)=O [LfcinB (21–25)Pal] (H-RWQWRWQWR-NH2) | 135 | 67 | > 135 | 67 | 34 | 17 |

| Compound | Antibacterial activity, MIC (P. aeruginosa ATCC 27853) [µM] | Antibacterial activity, MIC (E. coli ATCC 43827) [µM] | Antibacterial activity, MIC (S. aureus ATCC 25923) [µM] | Antibacterial activity, MIC (E. faecalis ATCC 29212) [µM] | Antibacterial activity, MIC (E. coli ATCC 25922; [1]) [µM] | Antibacterial activity, MIC (E. coli ATCC 11775; [1]) [µM] | Antibacterial activity, MBC (P. aeruginosa ATCC 27853) [µM] | Antibacterial activity, MBC (E. coli ATCC 43827) [µM] | Antibacterial activity, MBC (S. aureus ATCC 25923) [µM] | Antibacterial activity, MBC (E. faecalis ATCC 29212) [µM] | Antibacterial activity, MBC (E. coli ATCC 25922; plated on MHA, overnight 37 °C) [µM] | Antibacterial activity, MBC (E. coli ATCC 11775; plated on MHA, overnight 37 °C) [µM] |
| --- | --- | --- | --- | --- | --- | --- | --- | --- | --- | --- | --- | --- |
| CSCC[C@H](NC(=O)[C@H](CCCNC(=N)N)NC(=O)[C@H](Cc1c[nH]c2ccccc12)NC(=O)[C@H](CCC(N)=O)NC(=O)[C@H](Cc1c[nH]c2ccccc12)NC(=O)[C@H](CCCNC(=N)N)NC(=O)[C@H](CCCNC(=N)N)NC(=O)[C@H](C)NC(=O)[C@H](CCCCN)NC(=O)[C@@H](N)Cc1ccccc1)C(=O)N[C@@H](CCCCN)C(=O)N[C@@H](CCCCN)C(=O)N[C@@H](CC(C)C)C(=O)NCC(=O)N[C@@H](C)C(N)=O [[Ala^19]-LfcinB (17–31)] | 102 | 102 | > 102 | > 102 | – | – | > 102 | > 102 | > 102 | > 102 | – | – |
